Most compounds without a hit are left out; they make up all but 2.3% or so of the library.
NadD block = inhibitors of Staphylococcus aureus NadD; purified NadD enzyme, colorimetric absorbance read-out; inhibition, % at 20 µM; 360,000 compounds, 0.78% hits; AID 602399; in the data active means inhibition above about 26%
STEP inh = STEP (human) phosphatase inhibition | recombinant STEP, OMFP fluorogenic substrate, fluorescence | inhibition, % at 20 µM | AID 588621 | 360,000 compounds, 0.25% hits;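 active means inhibition at 20 µM, scaled per plate between control wells, above about 37%, limit read from the data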;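 further: 0% = DMSO with enzyme and substrate and 100% = substrate only without enzyme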
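Test system: STEP tyrosine phosphatase / Reagent: OMFP at 25 µM / Doses: 20 µM, 1% DMSO / Read-out: percent inhibition scaled to no-enzyme and uninhibited-enzyme controls, plate-pattern corrected / Detection: FITC-channel fluorescence of OMFP product / Medium: Bis-Tris buffer pH 6.0, 2.5 mM DTT, 0.005% Tween 20 / Schedule: 20 min at room temperature, dark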
Scp-1 inhibitor = Scp-1 (human) phosphatase inhibition. Q9GZU7. Recombinant Scp1, phosphopeptide, malachite green phosphate absorbance. AID 493091. inhibition, % at 20 µM. 340,000 compounds, 0.88% hits;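 active means inhibition above about 50% at 20 µM, limit read from the data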;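 further: plate controls were DMSO wells with enzyme for no effect and wells lacking enzyme for full effect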
Target sequence (Q9GZU7 76-261 limits assumed): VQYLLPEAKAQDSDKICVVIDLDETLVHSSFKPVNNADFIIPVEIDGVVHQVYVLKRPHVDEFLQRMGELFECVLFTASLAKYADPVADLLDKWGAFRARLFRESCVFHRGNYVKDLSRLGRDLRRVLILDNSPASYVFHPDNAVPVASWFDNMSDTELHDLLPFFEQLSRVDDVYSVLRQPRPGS
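assay system = SCP-1 phosphatase catalytic domain, residues 76-261 | buffer or medium = 50 mM Tris acetate pH 5.5, 0.005% Tween-20, 10 mM MgCl2 | incubation = enzyme reaction 45 min at room temperature, colour 5 min, stabilisation 30 min | signal = Phosphate-binding colour reagent, absorbance read at 630 nm | measure = % inhibition at 20 µM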
LMPTP inh = blocks human LMPTP phosphatase; inhibition, % at 20 µM; recombinant LMPTP-A, OMFP fluorogenic substrate, fluorescence intensity; 360,000 compounds, 0.22% hits;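 active means compounds that cut the enzyme signal by at least half of the control window in the single-dose screen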;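 further: plate controls were DMSO wells with enzyme plus substrate for no effect and substrate without enzyme for full effect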
Target sequence (P24666 whole entry, looked up): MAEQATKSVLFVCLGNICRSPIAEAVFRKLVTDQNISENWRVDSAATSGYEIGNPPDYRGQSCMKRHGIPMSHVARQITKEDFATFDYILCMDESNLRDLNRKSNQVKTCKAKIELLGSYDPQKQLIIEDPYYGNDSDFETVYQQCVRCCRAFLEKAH
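material = LMPTP-A | quantity = 0.625 nM enzyme | reagent = OMFP substrate, 400 µM final | buffer or medium = Bis-Tris pH 6.0, DTT, detergent | detection = endpoint fluorescence intensity from OMFP dephosphorylation | dosing = single 20 µM dose | read-out basis = % inhibition relative to no-enzyme and uninhibited control wells | control set = no-enzyme and uninhibited controls | timing = 50 min at room temperature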
SUMO1 PPI mod = modulators of human SUMO1-mediated protein-protein interactions. P63165. SUMO1 binding to a labelled peptide, TR-FRET, 1 h. inhibition, % at 20 µM. 360,000 compounds, 0.33% hits; in the data active means inhibition above about 37%
Target sequence (P63165 whole entry, looked up): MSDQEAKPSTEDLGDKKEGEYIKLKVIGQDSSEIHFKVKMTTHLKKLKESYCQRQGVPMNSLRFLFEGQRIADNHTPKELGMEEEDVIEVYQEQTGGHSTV
DNMT1 block = blocks human DNA methyltransferase DNMT1; P26358; 360,000 compounds, 0.83% hits; DNMT1 molecular beacon, Hinp1I cleavage, fluorescence; inhibition (reported as % activation of signal), % at 10 µM; in the data active means inhibition above about 50%
NadD conf = confirmation of Staphylococcus aureus NadD inhibitors; inhibition, % at 20 µM; purified S. aureus NadD, colorimetric enzyme assay; 2,000 compounds, 13% hits; shares compounds with NadD block; AID 624309; in the data active means inhibition mostly above about 42%, no sharp cut-off; inactive means mostly below about 42%
* marks the source's active call; other numbers are inactive results; / = no result shown.

SMILES	NadD block	STEP inh	Scp-1 inhibitor	LMPTP inh	SUMO1 PPI mod	DNMT1 block	NadD conf
COc1ccc(Cl)cc1NC(=O)C(C)OC(=O)c1ccc(NS(=O)(=O)c2ccc3[nH]c(=O)[nH]c3c2)cc1 (configuration not stated)	36*	-1	-14	4	19	-25	31
COc1ccc(-c2c3c([nH]c(=S)c2C#N)CCC3)cc1	36*	-5	-2	-1	-1	-3	17
COC(=O)/C=C1\OCc2cc(OCc3ccccc3)ccc21	/	/	/	1	7	/	/
CN(C)/C(=N\S(=O)(=O)c1ccc(Br)cc1)c1ccccc1	7	1	0	-1	5	-3	/
COc1ccccc1NS(=O)(=O)c1cc(NC(=O)Nc2ccc(Cl)cc2Cl)ccc1N1CCCCC1	43*	6	4	2	1	-2	17
O=C(Nc1nc(-c2ccccc2)cs1)c1ccc2c(c1)S(=O)(=O)c1ccccc1C2=O	35*	4	1	1	-9	14	5
CC(=O)c1ccc2c(c1)CC1(C2)Cc2cc3c(cc2C1)C(=O)CC3 (configuration not stated)	-2	1	-13	2	7	-3	/
Cc1ccc(-c2csc(Cc3nc(-c4ccc5c(c4)CCC(=O)N5)cs3)n2)cc1	33*	1	1	3	8	-18	19
Cc1ccc(N2NC(=O)/C(=C/c3ccc(-c4ccc(Cl)c(C(=O)O)c4)o3)C2=O)cc1	4	11	43	6	18	29	/
COc1ccc(/C=C2/Sc3ccc(C(=O)NCCN4CCCCCC4)cc3NC2=O)cc1	56*	4	2	1	-6	40	-11
COc1ccc(C(=O)NC2CCN(CC(=O)NCc3ccccc3F)CC2)cc1	40*	-1	-1	-2	4	-1	3
Cc1ccc(Cc2cnc(N3C(=N)SC(c4ccccc4)C3=O)s2)cc1 (configuration not stated)	51*	-2	7	0	1	29	8
COc1ccccc1-n1cc(C(=O)c2cc(Cl)ccc2O)cc(C#N)c1=O	3	5	5	1	-5	-5	/
O=C(N[C@@H]1C/C=C\C[C@@H](CC(=O)N(CCO)Cc2ccccc2)C(=O)N[C@@H](c2ccccc2)COC1=O)OCC1c2ccccc2-c2ccccc21	17	-1	0	3	-1	-15	/
Cc1cccn2c(=O)c3cc(C(N)=S)c(=N)n(CCCN4CCOCC4)c3nc12	36*	9	-3	28	-9	-4	-8
Cc1ccc(-c2nn(-c3ccccc3)cc2/C=N/n2c(-c3cccs3)n[nH]c2=S)cc1	41*	3	-7	5	4	-27	0
O=C(N=c1ccn(-c2nc3ccccc3nc2NS(=O)(=O)c2ccc(Cl)cc2)cc1)c1cccs1	29*	0	4	5	-75	39	4
O=C(c1ccccc1)c1nn(-c2cccc(Cl)c2)c2nc(-c3ccccc3)cc(=O)n12	1	2	1	2	4	5	/
Cc1ccc(-n2c(SCC(=O)NCc3ccco3)nnc2-c2cccnc2)cc1	1	1	-7	-1	1	3	/
COc1cc(OC)nc(-n2ncc(Br)c(Br)c2=O)n1	-2	-1	-10	-2	-11	5	/
Cn1cc(C(=O)c2ccc(Cl)cc2Cl)cc1C(=O)N/N=C(\N)COc1ccc(Cl)cc1Cl	41*	-7	22	3	-4	-7	29
CC(=O)N1CCOC12CCN(Cc1ccccc1)CC2	-7	2	/	-2	-3	3	/
O=C(O)Cn1cnc2c(=S)nc[nH]c21	1	-2	-3	0	3	1	/
Cc1ccc([N+](=O)[O-])cc1S(=O)(=O)Nc1cccc(-c2ccc(N3CCCC3)nn2)c1	44*	0	16	3	-8	-3	55*
COc1ccc2[nH]c(=O)c(CN(Cc3nnnn3Cc3ccco3)C3CCCCC3)cc2c1	8	4	10	0	18	31	/
SMILES	NadD block	STEP inh	Scp-1 inhibitor	LMPTP inh	SUMO1 PPI mod	DNMT1 block	NadD conf
CCC1C(=NO)C(CC)C(c2ccccc2)NC1c1ccccc1 (configuration not stated)	4	2	-4	1	4	0	/
O=C(N/N=C/c1ccccc1)c1ccc(-c2ccccc2)cc1	3	-3	-2	-2	6	2	/
CC(C)C[C@H]1CNC(=S)N1C[C@H]1CCCN1C[C@H](CC(C)C)N1C[C@H](Cc2ccc(O)cc2)N(CC2CCCCC2)C1=S	41*	/	/	7	5	/	11
COc1ccc(-c2noc(N3CCC(C(=O)Nc4cc(OC)c(OC)c(OC)c4)CC3)n2)cc1	-12	1	-5	2	-1	-4	/
O=C1OC(c2cccs2)=N/C1=C\c1ccc(-c2cccc(Cl)c2)o1	46*	5	-13	3	5	7	8
COc1ccccc1CNc1nc(Nc2cccc(-c3cnco3)c2)c2sccc2n1	40*	3	/	51*	1	-32	15
COc1cc2c(cc1NC(=O)C(C)OC(=O)c1ccc(S(=O)(=O)Nc3ccccc3Cl)cc1)oc1ccccc12 (configuration not stated)	32*	-2	29	0	4	20	2
CC(C)C[C@H]1CN=C(Nc2ccccc2)N1CC1CCC(C)CC1 (some centres not stated)	-4	0	1	-1	3	6	/
COc1ccc(CCNC(=O)c2c[nH]c3ccc(F)cc3c2=O)cc1OC	-2	0	-2	0	-3	38	/
CC(=O)c1ccc(NCC(=O)N2CCN(S(=O)(=O)c3ccccc3)CC2)cc1	0	0	-2	0	2	3	/
Cc1nn(Cc2c(Cl)cccc2Cl)c(C)c1NC(=O)c1cnn2c(C(F)F)cc(-c3ccccc3)nc12	43*	2	-7	2	1	38	1
CCOc1ccc(-c2cc(C(=O)Nc3ccc4c(c3)OCCO4)c3ccccc3n2)cc1	33*	2	15	4	2	-8	15
Cc1ccc(NC(=O)CC(=O)c2ccc([N+](=O)[O-])cc2)cc1S(=O)(=O)Nc1cccc(Cl)c1	37*	-1	-12	4	-5	-25	35
O=C(O)c1cc(S(=O)(=O)O)ccc1O	4	-2	-12	-2	1	2	/
COc1ccc(CNC(=O)CS(=O)CC(=O)O)cc1OC (configuration not stated)	0	-2	-4	-1	-2	-6	/
